ChEMBL document CHEMBL1135717, “Minor groove DNA binders as antimicrobial agents. 1. Pyrrole tetraamides are potent antibacterials against vancomycin resistant Enterococci [corrected] and methicillin resistant Staphylococcus aureus” (J Med Chem, 2002)
≈ marks a conversion by molar mass, not a printed value.

Legend:
[1] = Toxicity assessed in human T-cells using a colorimetric cell proliferation assay.; format: cell-based
In short: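 CCRF-CEM human leukemia T-cells in RPMI-1640 with 10% FBS and gentamicin 0.1 mg/mL, seeded at 4 × 10^4 cells/well. Compound added at start at 50, 25, 12.5 and 6.3 μM. WST-1 cleavage read by absorbance at 440 nm at 24, 48 and 72 h. Value reported as lowest % of no-compound control, typically 72 h at 50 μM. At least triplicate.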

Nucleic Acid [2] = assay: Changes in the DNA melting temperature of an AT-rich dodecamer (CGATTATTAAGC) (GCTTAATAATCG) upon binding of an equimolar amount of compound; format: nucleic-acid assay
In short: (§1)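 Melting monitored by UV absorbance at 260 nm in 10 mM HEPES pH 7.2, 0.1 mM EDTA, 50 mM NaCl. 12-bp AT-rich oligo at 5 μM mixed with compound at equimolar ratio. Temperature ramped 15 to 95 °C at 0.2 °C/min. Tm by derivative method, checked by hyperchromicity. ΔTm is Tm with compound minus Tm without. At least duplicate.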

Enterococcus [3] = assay: In vitro antimicrobial activity against Vancomycin resistant enterococcus strain BM4147; format: functional
In short: (§2)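 Broth microdilution MIC per NCCLS M7-A4. Compounds dissolved fresh in DMSO as 10 mM stock, then diluted in BHI medium for VRE (BM4147, UCD3) or Mueller-Hinton medium for MRSA. Seven 1:2 serial dilutions gave test concentrations of 45.5 to 0.7 μM. MIC read by visual inspection of wells after 2 days.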

Enterococcus [4] = assay: In vitro antimicrobial activity against Vancomycin resistant enterococcus strain UCD-3; format: functional; in short: as §2
Staphylococcus aureus = assay: In vitro antimicrobial activity against Methicillin resistant Staphylococcus aureus; format: functional; in short: as §2
Nucleic Acid [5] = assay: DNA binding measured as Changes in the DNA melting temperature of an AT-rich dodecamer (CGATTATTAAGC) (GCTTAATAATCG) upon binding of an equimolar amount of compound; format: nucleic-acid assay; in short: as §1

| Structure (SMILES) | NCC [1] | ΔTm (Nucleic Acid [2]) | MIC (Enterococcus [3]) | MIC (Enterococcus [4]) | MIC (Staphylococcus aureus) | ΔTm (Nucleic Acid [5]) |
| --- | --- | --- | --- | --- | --- | --- |
| Cn1cc(NC(=O)c2cc(NC(=O)c3cc(NC=O)cn3C)cn2C)cc1C(=O)NCCC(=N)N [STALLIMYCIN] | 79% | 26 | > 45.5 µM | > 45.5 µM | > 45.5 µM | – |
| CN=C(CCNC(=O)c1cc(NC(=O)c2ccc(C(=O)Nc3cc(C(=O)NCCC(=NC)NC)n(CCC(C)C)c3)cc2)cn1CCC(C)C)NC | 50% | – | – | – | – | – |
| N=C(N)CCNC(=O)c1cc(NC(=O)c2ccc(C(=O)Nc3cc(C(=O)NCCC(=N)N)n(CC4CC4)c3)c([N+](=O)[O-])c2)cn1CC1CC1 | 87% | – | 2.8 µM (≈ 1.89 µg/mL) | 2.8 µM (≈ 1.89 µg/mL) | 1.4 µM (≈ 0.943 µg/mL) | 28 °C |
| Cc1cc(C(=O)Nc2cc(C(=O)NCCC(=N)N)n(CCC(C)C)c2)ccc1C(=O)Nc1cc(C(=O)NCCC(=N)N)n(CCC(C)C)c1 | 38% | – | 1.4 µM (≈ 0.945 µg/mL) | 1.4 µM (≈ 0.945 µg/mL) | 0.7 µM (≈ 0.472 µg/mL) | 24 °C |
| CC(C)CCn1cc(NC(=O)c2ccc(C(=O)Nc3cc(C(=O)NCCC(=N)N)n(CCC(C)C)c3)c([N+](=O)[O-])c2)cc1C(=O)NCCC(=N)N | 42% | – | 1.4 µM (≈ 0.988 µg/mL) | 1.4 µM (≈ 0.988 µg/mL) | 1.4 µM (≈ 0.988 µg/mL) | 25 °C |
| Cn1cc(NC(=O)c2ccc(C(=O)Nc3cc(C(=O)NCCC(=N)N)n(C)c3)cc2)cc1C(=O)NCCC(=N)N | 56% | 30 | 22.2 µM (≈ 12.2 µg/mL) | > 45.5 µM | 22.7 µM (≈ 12.5 µg/mL) | – |
| CNC(=N)CCNC(=O)c1cc(NC(=O)c2ccc(C(=O)Nc3cc(C(=O)NCCC(=N)NC)n(CCC(C)C)c3)cc2)cn1CCC(C)C | 78% | – | – | – | – | – |
| N=C(N)CCNC(=O)c1cc(NC(=O)c2cnc(C(=O)Nc3cc(C(=O)NCCC(=N)N)n(CC4CC4)c3)cn2)cn1CC1CC1 | 90% | – | 2.8 µM (≈ 1.77 µg/mL) | 5.7 µM (≈ 3.6 µg/mL) | 2.8 µM (≈ 1.77 µg/mL) | 23 °C |
| CC/N=C(\N)CCNC(=O)c1cc(NC(=O)c2ccc(C(=O)Nc3cc(C(=O)NCC/C(N)=N/CC)n(CCC(C)C)c3)cc2)cn1CCC(C)C | 74% | – | 1.4 µM (≈ 1 µg/mL) | 1.4 µM (≈ 1 µg/mL) | 1.4 µM (≈ 1 µg/mL) | 27 °C |
| CC(C)CCn1cc(NC(=O)CCCCC(=O)Nc2cc(C(=O)NCCC(=N)N)n(CCC(C)C)c2)cc1C(=O)NCCC(=N)N | 87% | – | > 45.5 µM | > 45.5 µM | > 45.5 µM | 10 °C |
| CCCn1cc(NC(=O)c2ccc(C(=O)Nc3cc(C(=O)NCCC(=N)N)n(CCC)c3)cc2)cc1C(=O)NCCC(=N)N | 61% | 29 | 5.6 µM (≈ 3.39 µg/mL) | 5.6 µM (≈ 3.39 µg/mL) | 11.1 µM (≈ 6.71 µg/mL) | – |
| CC(C)CCn1cc(NC(=O)c2ccc3cc(C(=O)Nc4cc(C(=O)NCCC(=N)N)n(CCC(C)C)c4)ccc3c2)cc1C(=O)NCCC(=N)N | 0% | – | > 45.5 µM | > 45.5 µM | > 45.5 µM | 24 °C |
| Cc1cc(C(=O)Nc2cc(C(=O)NCCC(=N)N)n(CCC(C)C)c2)c(C)cc1C(=O)Nc1cc(C(=O)NCCC(=N)N)n(CCC(C)C)c1 | 75% | – | > 45.5 µM | > 45.5 µM | 11.4 µM (≈ 7.85 µg/mL) | 12 °C |
| CC(C)CCn1cc(NC(=O)c2ccc(C(=O)Nc3cc(C(=O)NCCN=C(N)N)n(CCC(C)C)c3)cc2)cc1C(=O)NCCN=C(N)N | 5% | – | 1.4 µM (≈ 0.967 µg/mL) | 1.4 µM (≈ 0.967 µg/mL) | 0.7 µM (≈ 0.484 µg/mL) | 25 °C |
| C/N=C(\N)CCNC(=O)c1cc(NC(=O)c2ccc(C(=O)Nc3cc(C(=O)NCC/C(N)=N/C)n(CCC(C)C)c3)cc2)cn1CCC(C)C | – | – | 1.4 µM (≈ 0.964 µg/mL) | 1.4 µM (≈ 0.964 µg/mL) | 0.7 µM (≈ 0.482 µg/mL) | 28 °C |
| CC(C)CCn1cc(NC(=O)c2ccc(C(=O)Nc3cc(C(=O)NCCC4=NCCCN4)n(CCC(C)C)c3)cc2)cc1C(=O)NCCC1=NCCCN1 | 51% | – | 0.7 µM (≈ 0.519 µg/mL) | 0.7 µM (≈ 0.519 µg/mL) | 0.7 µM (≈ 0.519 µg/mL) | 28 °C |

| Structure (SMILES) | NCC [1] | ΔTm (Nucleic Acid [2]) | MIC (Enterococcus [3]) | MIC (Enterococcus [4]) | MIC (Staphylococcus aureus) | ΔTm (Nucleic Acid [5]) |
| --- | --- | --- | --- | --- | --- | --- |
| CC(C)CCn1cc(NC(=O)c2cnc(C(=O)Nc3cc(C(=O)NCCC(=N)N)n(CCC(C)C)c3)cn2)cc1C(=O)NCCC(=N)N | 32% | – | 2.8 µM (≈ 1.86 µg/mL) | 2.8 µM (≈ 1.86 µg/mL) | 2.8 µM (≈ 1.86 µg/mL) | 20 °C |
| CC(C)CCn1cc(NC(=O)c2ccc(C(=O)Nc3cc(C(=O)NCCC(=N)N)n(CCC(C)C)c3)cc2)cc1C(=O)NCCC(=N)N | 4% | 28 | 0.7 µM (≈ 0.463 µg/mL) | 0.7 µM (≈ 0.463 µg/mL) | 1.4 µM (≈ 0.925 µg/mL) | – |
| CCC/N=C(\N)CCNC(=O)c1cc(NC(=O)c2ccc(C(=O)Nc3cc(C(=O)NCC/C(N)=N/CCC)n(CCC(C)C)c3)cc2)cn1CCC(C)C | 15% | – | 1.4 µM (≈ 1.04 µg/mL) | 1.4 µM (≈ 1.04 µg/mL) | 1.4 µM (≈ 1.04 µg/mL) | 26 °C |
| CC(C)CCn1cc(NC(=O)C2=CC=C(C(=O)Nc3cc(C(=O)NCCC(=N)N)n(CCC(C)C)c3)CC2)cc1C(=O)NCCC(=N)N | 23% | – | 1.4 µM (≈ 0.928 µg/mL) | 1.4 µM (≈ 0.928 µg/mL) | 0.7 µM (≈ 0.464 µg/mL) | 26 °C |
| C/N=C(/CCNC(=O)c1cc(NC(=O)c2ccc(C(=O)Nc3cc(C(=O)NCC/C(=N/C)NC)n(CCC(C)C)c3)cc2)cn1CCC(C)C)NC | – | – | 1.4 µM (≈ 1 µg/mL) | 1.4 µM (≈ 1 µg/mL) | 1.4 µM (≈ 1 µg/mL) | 26 °C |
| N=C(N)CCNC(=O)c1cc(NC(=O)c2ccc(C(=O)Nc3cc(C(=O)NCCC(=N)N)n(CC4CC4)c3)cc2)cn1CC1CC1 | 72% | – | 2.8 µM (≈ 1.76 µg/mL) | 0.7 µM (≈ 0.44 µg/mL) | 1.4 µM (≈ 0.88 µg/mL) | 28 °C |
| N=C(N)CCNC(=O)c1cc(NC(=O)c2cc(C(=O)Nc3cc(C(=O)NCCC(=N)N)n(CC4CC4)c3)[nH]n2)cn1CC1CC1 | 88% | – | 5.7 µM (≈ 3.53 µg/mL) | 5.7 µM (≈ 3.53 µg/mL) | 2.8 µM (≈ 1.73 µg/mL) | 26 °C |
| N=C(N)CCNC(=O)c1cc(NC(=O)c2ccc(C(=O)Nc3cc(C(=O)NCCC(=N)N)n(CC4CC4)c3)nc2)cn1CC1CC1 | 82% | – | 1.4 µM (≈ 0.882 µg/mL) | 2.8 µM (≈ 1.76 µg/mL) | 1.4 µM (≈ 0.882 µg/mL) | 27 °C |
| CC(C)CCn1cc(NC(=O)c2ccc(C(=O)Nc3cc(C(=O)NCCN)n(CCC(C)C)c3)cc2)cc1C(=O)NCCN | 24% | – | 11.4 µM (≈ 6.92 µg/mL) | 11.4 µM (≈ 6.92 µg/mL) | 2.8 µM (≈ 1.7 µg/mL) | 20 °C |
| Cc1cc(C(=O)Nc2cc(C(=O)NCCC(=N)N)n(CC3CC3)c2)ccc1C(=O)Nc1cc(C(=O)NCCC(=N)N)n(CC2CC2)c1 | 87% | – | 2.8 µM (≈ 1.8 µg/mL) | 2.8 µM (≈ 1.8 µg/mL) | 2.8 µM (≈ 1.8 µg/mL) | 26 °C |
| N=C(N)CCNC(=O)c1cc(NC(=O)c2ccc(C(=O)Nc3cc(C(=O)NCCC(=N)N)n(CC4CC4)c3)s2)cn1CC1CC1 | 65% | – | 1.4 µM (≈ 0.889 µg/mL) | 2.8 µM (≈ 1.78 µg/mL) | 1.4 µM (≈ 0.889 µg/mL) | 27 °C |
| CC(C)CCn1cc(NC(=O)c2ccnc(C(=O)Nc3cc(C(=O)NCCC(=N)N)n(CCC(C)C)c3)c2)cc1C(=O)NCCC(=N)N | 6% | – | 22.7 µM (≈ 15 µg/mL) | 22.7 µM (≈ 15 µg/mL) | 2.8 µM (≈ 1.85 µg/mL) | 11 °C |
| CC(C)CCn1cc(NC(=O)C2CCC(C(=O)Nc3cc(C(=O)NCCC(=N)N)n(CCC(C)C)c3)CC2)cc1C(=O)NCCC(=N)N (stereo not given) | 88% | – | > 45.5 µM | > 45.5 µM | 11.4 µM (≈ 7.6 µg/mL) | 11 °C |
| CC(C)CCn1cc(NC(=O)c2ccc(C(=O)Nc3cc(C(=O)NCCC(=N)N)n(CCC(C)C)c3)nc2)cc1C(=O)NCCC(=N)N | 3% | – | 0.7 µM (≈ 0.463 µg/mL) | 1.4 µM (≈ 0.927 µg/mL) | 1.4 µM (≈ 0.927 µg/mL) | 25 °C |
| CC(C)CCn1cc(NC(=O)c2ccc(C(=O)Nc3cc(C(=O)NCCC(=N)N)n(CCC(C)C)c3)c3ccccc23)cc1C(=O)NCCC(=N)N | 15% | – | 2.8 µM (≈ 1.99 µg/mL) | 5.7 µM (≈ 4.05 µg/mL) | 2.8 µM (≈ 1.99 µg/mL) | 20 °C |
